Screens (PubChem BioAssay)
A selection: hits, their analogues and other compounds. The true share with any hit is near 2.1%.
APJ antagonist: antagonists of human apelin receptor APJ, primary screen, CHO-K1 cells, beta-arrestin complementation, luminescence; AID 2521, 2010; 0.32% of 330,000 active; inhibition, % at 20 µM;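 active means inhibition above about 40% at 20 µM, limit read from the data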;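 further: cells challenged with 10 nM apelin-13 agonist together with compound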
Target sequence (P35414 whole entry, looked up): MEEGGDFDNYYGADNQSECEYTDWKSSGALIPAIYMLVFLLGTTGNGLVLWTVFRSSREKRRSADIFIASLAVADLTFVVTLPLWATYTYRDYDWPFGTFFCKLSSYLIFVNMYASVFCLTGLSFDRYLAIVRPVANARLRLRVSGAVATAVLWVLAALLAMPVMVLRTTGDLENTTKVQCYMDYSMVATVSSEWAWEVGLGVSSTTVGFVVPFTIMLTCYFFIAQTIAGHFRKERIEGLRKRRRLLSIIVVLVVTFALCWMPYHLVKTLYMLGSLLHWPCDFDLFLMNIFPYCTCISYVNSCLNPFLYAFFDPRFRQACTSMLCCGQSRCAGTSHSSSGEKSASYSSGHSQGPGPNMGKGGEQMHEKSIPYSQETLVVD
EBI2 antag: EBI2 receptor antagonists, beta-arrestin recruitment, primary screen, cell-based, luminescence, 7a,25-OHC stimulation, uHTS. 7a,25-OHC stimulated. inhibition, % at 5 µM. 0.81% of 360,000 active. AID 651636, 2012; in the data active means inhibition above about 38%;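 further: enzyme fragment complementation signal reports receptor beta-arrestin coupling in cells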
CXCR6 inh: CXCR6 receptor inhibitors, primary screen, cell-based, beta-arrestin, luminescence, CHO-K1 PathHunter, 1536-well | inhibition, % at 20 µM | 0.36% of 360,000 active; in the data active means inhibition above about 34%, passing the limit was not always enough;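 further: antagonist mode with CXCL16 agonist at 10 nM final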
CCR6 antag: CCR6 receptor antagonists, primary screen, cell-based, CHO-K1, luminescence, beta-arrestin, uHTS | inhibition, % at 20 µM | 0.49% of 340,000 active | C-C chemokine receptor type 6 (Homo sapiens), P51684 | CHO-K1 CCR6 PathHunter beta-arrestin, CCL20-stimulated;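 active means compounds whose inhibition of the agonist-driven luminescence signal at 20 µM reaches about 50%, limit read from the data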;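 further: cells stimulated with CCL20 at 14 nM final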
APJ agonist: agonists of human apelin receptor APJ, primary screen, CHO-K1 cells, PathHunter beta-arrestin, luminescence | P35414 | 0% DMSO wells, 100% apelin | activation, % at 20 µM | 0.11% of 330,000 active;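 active means activation more than six SD over the plate average, tested at 20 µM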
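Material: engineered CHO-K1 APJ arrestin reporter cells; amount: 1000 CHO-K1 reporter cells seeded per well; incubation: compound stimulation 90 min at 25 °C, detection 60 min; signal: luminescent beta-gal fragment complementation, chemiluminescent substrate; read-out basis: APJ agonist activity; controls: DMSO-only wells as negative, 10 nM Apelin-13 as positive control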
HTR2A ag: mouse Htr2a agonists via beta-arrestin recruitment, primary screen, cell-based, luminescence; 5-hydroxytryptamine receptor 2A (Mus musculus), P35363; CHO-K1 mHTR2A beta-arrestin complementation; percent of 30 µM serotonin response; activation, % at 7.6 µM; 0.66% of 360,000 active; AID 624169, 2012;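 active means activation above a run cutoff, the mean activation of all tested compounds plus 3 SD, cut at about 14% in these data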
APJ antag conf: APJ antagonists blocking beta-arrestin recruitment, confirmation, cell-based, luminescence, single concentration, uHTS hits; shares compounds with APJ antagonist; antagonist mode; inhibition, % at 20 µM; 66% of 950 active; AID 2766, 2010; in the data active means inhibition above about 50%
A number is an active result; . = inactive; / = no result shown.

SMILES	APJ antagonist	EBI2 antag	CXCR6 inh	CCR6 antag	APJ agonist	HTR2A ag	APJ antag conf
CCCC(=O)Nc1nn(CC(C)C)c2nc3cc(C)ccc3cc12	.	.	.	.	.	.	/
COc1ccc(Cc2nc3ccc(C(=O)N4CCC[C@H]4CO)cc3o2)cc1	.	.	.	.	.	.	/
O=C(NCc1ccccc1)c1ccc(Br)o1	.	.	.	.	.	.	/
O=C(Nc1cc([N+](=O)[O-])ccc1N1CCOCC1)c1ccco1	.	.	.	.	.	.	/
Cc1cc(C)c(C)c(/C=C(/C#N)C(N)=S)c1C	41.9	.	.	.	.	.	.
O=C1CCN(C(=O)Nc2cccc(Cl)c2)N1	.	.	.	.	.	.	/
O=C(Sc1cccc2cccnc12)c1ccccc1Br	51.6	48.7	.	/	.	.	85.3
O=C(COC(=O)c1ccccc1NC(=O)c1ccco1)Nc1ccc2c(c1)OCO2	.	.	.	.	.	.	/
COc1cccc2cc(C(C)N(CCCN3CCOCC3)C(=S)Nc3cccc(C)c3)oc12 (stereo unspecified)	76.7	.	.	.	.	.	.
Cc1cccc(NC(=O)C2CCN(C(=O)c3ccc(F)cc3)CC2)n1	.	.	.	.	.	.	/
COc1cc(/C=C2\SC(=S)N(NC(=O)c3cccnc3)C2=O)ccc1O	42	.	.	.	.	.	95
COc1ccc(NC(=O)COC(=O)COc2cccc3c2OC(C)(C)C3)cc1	.	.	.	.	.	.	/
CCC(=O)c1cn(CC(=O)Nc2ccccc2)c2ccccc12	.	.	.	.	.	.	/
O=C1C2C3CCCC3=C3CCCC3C2C(=O)N1c1cccc(Cl)c1 (stereo unspecified)	44.4	.	.	.	.	.	.
N#Cc1c(N)n(CCCN2CCOCC2)c2nc3ccccc3nc12	42.6	.	.	.	.	.	.
Cc1nn(C)c(Cl)c1C(=O)NC(C(=O)O)c1ccccc1 (stereo unspecified)	.	.	.	.	.	.	/
O=C1CCNc2c(Cl)cc(Cl)cc21	.	.	.	.	.	.	/
CN(C(=O)CCOc1ccccc1)c1c(N)n(Cc2ccccc2)c(=O)[nH]c1=O	.	.	.	.	.	.	/
CSC(=NCc1ccco1)NC#N	44	.	.	.	.	.	.
COc1cc(/C=C2\SC(c3ccc(C)cc3)=NC2=O)ccc1O	58	.	57	75	.	.	102
COc1ccc(-c2c3c(nc4sc(C(=O)Nc5ccccc5)c(N)c24)CCC3)cc1	70.7	.	.	.	.	.	.
CS(=O)(=O)N(CC(=O)N1CCCC1)c1cc(C(F)(F)F)ccc1Cl	.	.	.	.	.	.	/
Cc1cc(O)cc(O)c1C(=O)Cc1cscn1	.	.	.	.	.	.	/
O=C(NN1C(=O)/C(=C\c2ccc(O)c([N+](=O)[O-])c2)SC1=S)c1ccccc1Cl	55	.	.	60	.	.	102
CC1=CC2=NC(=O)/C(=C\c3ccc(OC(=O)c4ccco4)cc3)C(=N)N2O1	.	.	.	.	.	.	/
SMILES	APJ antagonist	EBI2 antag	CXCR6 inh	CCR6 antag	APJ agonist	HTR2A ag	APJ antag conf
O=[N+]([O-])c1ccc(/C=N/Nc2ccc3ccccc3c2)o1	67.0	.	41.8	63.5	.	.	80.6
CCOC(CNC(=O)c1cccn2c(=O)c3cc(Cl)ccc3nc12)OCC	50	.	.	.	.	.	.
O=[N+]([O-])c1ccc(CSc2nnc(SCc3ccccc3)s2)cc1	.	.	.	.	.	.	/
O=C1OCC(CO)(CO)N=C1NNc1ccc(Cl)c(Cl)c1	55.4	.	.	.	.	.	67.1
O=[N+]([O-])c1ccc(/C=N/Nc2nc(N3CCCCC3)nc(N3CCCCC3)n2)o1	.	.	.	.	.	.	/
N/C(CC(=O)Nc1cccc(C(F)(F)F)c1)=N/O	.	.	.	.	.	.	/
Cc1c(NS(=O)(=O)c2ccc(Cl)c(C(=O)OCC(=O)NCc3ccco3)c2)c(=O)n(-c2ccccc2)n1C	48.7	.	.	.	.	.	.
COc1cccc(/C=C/c2ccc3cccc(O)c3n2)c1OC	53.9	.	.	50.3	.	.	79.2
COc1ccc(NC(=S)N(Cc2ccc(N(C)C)cc2)Cc2ccco2)cc1	.	.	.	.	.	.	/
CC(C)n1nc(C(=O)OCC(=O)N2CC(=O)Nc3ccccc32)c2ccccc2c1=O	.	.	.	.	.	.	/
COc1cccc(/C=C/c2ccc3cccc(O)c3n2)c1	45.3	.	.	62.3	.	.	88.3
CC(C)N(C)c1ncnc2c1ncn2[C@H]1CN(Cc2ccncc2)C[C@@H](CO)O1	/	.	.	/	/	.	/
CC(C)C1Oc2ccccc2N(CC(=O)NC2CCCCC2)C1=O (stereo unspecified)	.	.	.	.	.	.	/
Cc1cc(C)cc(N(CC(=O)NCCSc2ccccn2)S(=O)(=O)c2ccccc2)c1	42.8	.	.	.	.	.	.
O=C(COC(=O)c1ccco1)c1ccc(S(=O)(=O)N2CCCCC2)cc1	57.4	.	.	.	.	.	65.3
CNC[C@H](CC1CCCCC1)NC[C@H](Cc1ccccc1)NCCC12CC3CC(CC(C3)C1)C2	44.5	.	.	/	.	.	.
COc1cccc(CN2CCN(C(=O)c3cccs3)CC2)c1OC	.	.	.	.	.	.	/
C=C1C(=O)O[C@@H]2C[C@@H](C)[C@@H]3C=CC(=O)[C@@]3(C)[C@@H](OC(C)=O)[C@H]12	46.2	/	/	.	.	/	77.0
O=C(CCCN1CCN(c2ccccn2)CC1)c1ccc(F)cc1	.	.	.	.	.	.	/
CCOc1cc(/C=C2\CCC/C(=C\c3cc(Cl)c(O)c(OCC)c3)C2=O)cc(Cl)c1O	58	.	60	51	.	.	111
